The entries come from a sample that favours hits as a whole.
INS promoter act: TRM-6 insulin promoter activation; TRM-6 cells, insulin promoter eGFP reporter, imaging; plate-scaled: unstimulated 0, stimulated control 100; activation, % at 2 µM; 0.81% of 130,000 active;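 active = activation at 2 µM above a set limit, confirmed on inspection of the cell images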;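 note: share of cells whose green reporter signal exceeds an intensity cutoff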
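material = TRM-6 human fetal islet cells, insulin promoter–eGFP reporter | input = 1,000 TRM-6 cells seeded per well | benchmarks = stimulated versus unstimulated wells as plate controls | measured by = automated fluorescence imaging of paraformaldehyde-fixed, Hoechst-counterstained cells, green channel | schedule = compound exposure 48 h, 37 °C | reagent = tamoxifen at 0.75 µM added at seeding for reporter induction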
Active calls of the source: *; + = active, no number; [ ] = another dose, or the depositor's remark.

SMILES	INS promoter act
CCN1CCN(S(=O)(=O)c2ccc(Cl)c(C(=O)NC(C)(C)C)c2)CC1	-7.1
Cc1cc(NC(=O)c2cc3n(n2)C(C(F)(F)F)CC(c2ccco2)N3)n(-c2ccccc2)n1 (stereo not given)	229.7
Nc1nc(CSc2nnnn2-c2ccccc2)nc(N2CCCc3ccccc32)n1	447.1*
O=C(c1ccc(N2CCOCC2)cc1)c1cccs1	7.1
Cc1cc(C)n(-c2ccc(Cl)c(C(=O)Nc3ccc(-c4nnc5n4CCCCC5)cc3)n2)n1	8.7
COCCCNC(=S)NNC(=O)c1ccccn1	0.0
O=C(Cn1cc(C(=O)C(F)(F)F)c2ccccc21)NCc1ccco1	5.6
CCCS(=O)(=O)c1c(S(=O)(=O)CCC)c2cc(-c3ccncc3)ccn2c1C(=O)OC	378.6*
COc1cc(/C=N/Nc2snc(SC)c2C#N)ccc1O	2.3
c1ccc(Nc2nc(-c3cccnc3)cs2)nc1	0.0
Cc1cccc(NC(=O)CSc2nc3ccccc3o2)c1	-3.6
Cc1ccc(SC(C)C(=O)Nc2ncn[nH]2)cc1 (stereo not given)	7.7
CCC1CCCCN1CCCNC(=O)c1ccc2c(=O)n(Cc3ccc(OC)cc3)c(=O)[nH]c2c1 (stereo not given)	8.6
Cc1ccc(/C=C/C(=O)NCc2ccccn2)o1	-65.5
S=C(Nc1ccc(Oc2ccc(NC(=S)NC3CCCCC3)cc2)cc1)NC1CCCCC1	0.0
CCOC(=O)c1cc(-c2ccc(OC(F)F)cc2)nc2c1c(=O)[nH]c(=O)n2C	2.0
CC(C)(C)c1c(Cl)c(O)c(-c2ccccc2)c(=O)n1-c1ccccc1	5.6
O=[N+]([O-])c1ccc(N/N=C/c2sc(N3CCOCC3)nc2-c2ccccc2)c(S(=O)(=O)Nc2ccc(Cl)cc2)c1	488.2*
Brc1ccc(CSc2nnc(-c3ccccn3)n2Cc2ccco2)cc1	0.0
CCn1c(SCC(=O)N/N=C(\C)c2ccncc2)nnc1-c1ccccc1	0.0
COc1ccc(/C=C2\CC/C(=C\c3ccc(OC)c(OC)c3)C2=O)cc1OC	-8.3
Cc1ccc(C)c(NC(=O)Cn2nnc(-c3ccc(N4CCOCC4)cc3)n2)c1	0.0
Cc1ccc(C(C(=O)NC2CCCC2)N(Cc2ccco2)C(=O)CCC(=O)Nc2cc(C)on2)cc1 (stereo not given)	810.0*
Cn1cc(Br)c(C(=O)NNC(=O)c2ccc(Cl)cc2)n1	7.4
O=C(CN1C(=O)NC2(CCCCC2)C1=O)NC1CCCc2ccccc21 (stereo not given)	-2.9
SMILES	INS promoter act
COc1ccc(CCNC(=O)COC(=O)c2cc(OC)c(OC)cc2OC)cc1OC	-9.1
Cc1ccc2c(c1)N(CCC(=O)NCc1cccs1)C(=O)C(C)O2 (stereo not given)	-4.2
CN(Cc1nc(-c2cnccn2)no1)Cc1n[nH]c2c1CCCC2	-9.5
Nn1c(Cc2ccccc2)n[nH]c1=S	485.7*
O=C1CCCN1c1cc(Cl)ccc1Cl	0.0
CCN(CC)c1ccc(/C=C/C(=O)C2C(=O)C=C(C)OC2=O)cc1 (stereo not given)	809.1*[fluoresces]
O=C(CSc1ccc(Cl)cc1)OCc1nnc(-c2ccccc2)o1	0.0
CCn1c(=O)n(CC(=O)Nc2cc(OC)ccc2OC)c(=O)c2ccccc21	600.0*
Cc1ccc(C)c(NC(=O)c2ccc[n+](Cc3ccc([N+](=O)[O-])cc3)c2)c1	233.3*
Cc1nn(C)c(C)c1CNC(=O)c1cc2n(n1)C(C(F)(F)F)CC(c1cccs1)N2 (stereo not given)	278.9
CN(CCc1ccccn1)C(=S)NC(=O)c1ccco1	0.0
COc1ccc(CCNC(=O)C2CCN(S(=O)(=O)N3CCC4(CC3)OCCO4)CC2)cc1OC	0.0
COc1cccc(C(=O)Nc2nnc(-c3cccs3)s2)c1	2.7
COC(=O)c1cn(C(=O)c2ccc(C)c(C)c2)c2ccccc12	5.6
CC(C)N1CC=C2C(C#N)=C(N)C(C#N)(C#N)[C@H](c3ccoc3)[C@H]2C1	161.3*
COc1cccc(CC(NC(C)=O)C(=O)NC2CCN(S(=O)(=O)c3ccc4ccccc4c3)CC2)c1 (stereo not given)	8.6
CN(C)S(=O)(=O)c1cccc(NC(=S)NC(=O)C2CCCCC2)c1	-7.7
CC(=O)N1CCN(c2ncnc3sc(-c4ccccc4)cc23)CC1	3.7
NC(=O)c1c(NC(=O)C2CCCO2)sc2c1CCCC2 (stereo not given)	0.0
FC(F)(F)c1cccc(N2CCN(CC3CC4C=CC3C4)CC2)c1 (stereo not given)	-7.7
Cc1c(NC(N)=O)c(=O)n(-c2ccccc2)n1C	247.6*
COc1ccccc1NC(=O)c1cc(Cl)ccc1NC(=O)c1ccco1	-86.4
O=C(c1ccco1)N1CCN(S(=O)(=O)c2cccs2)CC1	-76.7
CC(Oc1cc(Cl)ccc1Cl)C(=O)N/N=C\c1ccnn1C (stereo not given)	6.7
Clc1ccccc1-c1nnc2sc(-c3cccs3)nn12	0.0
SMILES	INS promoter act
CC(NC(=O)CSc1nc(=O)cc(N)n1-c1ccccc1)c1ccccc1 (stereo not given)	-7.1
Cc1cccc(C)c1N1CC(=O)N(c2c(C)cccc2C)CC1=O	7.9
O=C(COn1nnc2ccc(C(F)(F)F)cc21)Nc1c(Cl)cccc1Cl	0.0
Cc1cc(NC(=O)CCC(=O)N(c2ccccc2)C(C(=O)NC2CCCC2)c2cccs2)no1 (stereo not given)	118.2
ClCC1NCC(c2ccccc2Cl)c2c1[nH]c1ccccc21 (stereo not given)	585.7*
COc1cc(/C=C(\C#N)c2nc3ccccc3s2)ccc1OCC(=O)Nc1ccccc1	162.1
N=C1N(/N=C/c2ccccc2)C(=Nc2ccccc2)C(=S)N1c1ccccc1	276.2
COc1ccc(C(=O)OCC(=O)Nc2ccc(F)cc2F)cc1OC	-2.6
Clc1ccccc1Nc1nc(-c2cccnc2)cs1	358.3*
COc1ccc(S(=O)(=O)N2CC(O)CC2C(=O)OCc2nc3sc(C)c(C)c3c(=O)[nH]2)cc1 (stereo not given)	-7.7
CSc1nc2c(c(C(F)(F)F)n1)CC(C)CC2 (stereo not given)	2.6
COc1ccc(S(=O)NC2CCCCC2)c(OC)c1C (stereo not given)	8.1
COc1ccc[nH]c1=O	154.5*
Cc1cccc(N2CCN(C(=O)CCCn3c(=S)[nH]c4cc5c(cc4c3=O)OCO5)CC2)c1C	0.0
CCc1cccc(CC)c1NC(=O)CO/N=C(\C)c1cccs1	0.0
NS(=O)(=O)c1ccc(CCNC(=O)C2CCN(S(=O)(=O)c3cnc[nH]3)CC2)cc1	4.5
CN1CCN(C(=O)c2ccc(N3CCCC3=O)cc2)CC1	0.0
Cc1ccc(Oc2ccc(NC(=O)CCC(=O)OCC(=O)c3cccs3)cc2)cc1C	-7.7
Cc1ccc(NN2C(=O)C=C(c3ccc(Cl)cc3)C2=O)cc1	-4.2
CC(C)Cn1c(N)c(C(=O)COC(=O)c2ccc3ccccc3n2)c(=O)n(C)c1=O	-30.0
COc1ccc(/C=N/N=C2/NC(=O)C(c3ccccc3)(c3ccccc3)S2)cc1	0.0
Cc1ccc(N/C=C(/C#N)c2ccsc2)cc1C	7.1
CCOC(=O)C1=C(C)Nc2nc(SCC)[nH]c(=O)c2C1c1ccncc1 (stereo not given)	0.0
CC(C)NS(=O)(=O)c1ccc(NC(=O)NC2CCCCC2)cc1	-7.4
Cc1ccc(/C=C/C(=O)NCCc2c[nH]c3ccccc23)o1	466.7*
CCc1cc[n+](-c2nc3ccccc3nc2[N-]S(=O)(=O)c2ccc(Br)s2)cc1	-7.7
COc1ccc2nc(NC(=O)Nc3ccccc3)sc2c1	-9.5
CCCc1c2ccccc2nc2ccccc12	-84.6
Cc1cc(NC(=O)CSc2nc3ccsc3c(=O)n2NC(=O)c2ccccc2)no1	435.7*
